Assay results from the array DNA melting data of Ke et al. (doi:10.1101/2024.01.08.574731).

Experiments:
[1] = folding enthalpy; higher = less favourable; fluorescence melt of hairpins on a sequencing array, two-state fit; settings: sodium 0.088 M
How it was run: (§1)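 On a sequenced MiSeq flow cell, library hairpins with annealed Cy3 and quencher oligos were imaged for Cy3 fluorescence in 2.5 °C steps up to 60 °C, in 50 mM Na-HEPES pH 8.0, 25 mM NaCl. Normalisation used pre-quench Cy3 and control constructs. Bootstrapped two-state fits gave melting temperature and folding enthalpy, combined by inverse variance across four replicates and with fitted temperatures raised by 9.35 °C to match UV melts.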

[2] = melting temperature; fluorescence melt of hairpins on a sequencing array, two-state fit, raised by 9.35 °C to match UV melts; settings: sodium 0.088 M
How it was run: as §1

Sequence | folding enthalpy [1] | Tm [2]
GATCAATAAATTGATC ((((((....)))))) | -30.7 kcal/mol | 42.8 °C
GATCAATACATTGATC ((((((....)))))) | -37.3 kcal/mol | 49.2 °C
GATCAATACGTTGATC ((((((....)))))) | -37.9 kcal/mol | 48 °C
GATCAATACTTTGATC ((((((....)))))) | -39.6 kcal/mol | 48.1 °C
GATCAATAGTTGATC ((((((...)))))) | -26.2 kcal/mol | 40.5 °C
GATCAATATGTTGATC ((((((....)))))) | -38.9 kcal/mol | 49 °C
GATCAATATTTGATC ((((((...)))))) | -27.9 kcal/mol | 41.9 °C
GATCAATATTTTGATC ((((((....)))))) | -35.6 kcal/mol | 45.6 °C
GATCAATCCCTTGATC ((((((....)))))) | -41.6 kcal/mol | 46.7 °C
GATCAATCGTTGATC ((((((...)))))) | -26.8 kcal/mol | 40.4 °C
GATCAATGGCTTGATC ((((((....)))))) | -29 kcal/mol | 42.2 °C
GATCAATGGTTGATC ((((((...)))))) | -26.7 kcal/mol | 41 °C
GATCAATGGTTTGATC ((((((....)))))) | -31.9 kcal/mol | 44.7 °C
GATCAATGTGTTGATC ((((((....)))))) | -35 kcal/mol | 50.4 °C
GATCAATGTTTTGATC ((((((....)))))) | -29.4 kcal/mol | 47 °C
GATCAATTATTTGATC ((((((....)))))) | -38.9 kcal/mol | 45.8 °C
GATCAATTCATTGATC ((((((....)))))) | -50.7 kcal/mol | 53.1 °C
GATCAATTCGTTGATC ((((((....)))))) | -37.8 kcal/mol | 48.6 °C
GATCAATTCTTGATC ((((((...)))))) | -29.1 kcal/mol | 44.8 °C
GATCAATTTATTGATC ((((((....)))))) | -52.4 kcal/mol | 54.2 °C
GATCAATTTCTTGATC ((((((....)))))) | -39.3 kcal/mol | 43.3 °C
GATCACAAGGGTGATC ((((((....)))))) | -36.4 kcal/mol | 55.9 °C
GATCACAATCGTGATC ((((((....)))))) | -38.5 kcal/mol | 56.4 °C
GATCACACGGTGATC ((((((...)))))) | -37.5 kcal/mol | 60.5 °C

Sequence | folding enthalpy [1] | Tm [2]
GATCACACGTGTGATC ((((((....)))))) | -43.5 kcal/mol | 57.7 °C
GATCACACTTGTGATC ((((((....)))))) | -39.4 kcal/mol | 56.4 °C
GATCACAGAAGTGATC ((((((....)))))) | -37.4 kcal/mol | 54.4 °C
GATCACAGTAGTGATC ((((((....)))))) | -40.1 kcal/mol | 59 °C
GATCACAGTGTGATC ((((((...)))))) | -39.9 kcal/mol | 56.6 °C
GATCACATCTGTGATC ((((((....)))))) | -38.7 kcal/mol | 57.9 °C
GATCACATTTGTGATC ((((((....)))))) | -40.8 kcal/mol | 59.3 °C
GATCACCACCGTGATC ((((((....)))))) | -37.3 kcal/mol | 55.5 °C
GATCACCATAGTGATC ((((((....)))))) | -42.2 kcal/mol | 58.5 °C
GATCACCCGGGTGATC ((((((....)))))) | -51.9 kcal/mol | 59 °C
GATCACCCTGGTGATC ((((((....)))))) | -41.1 kcal/mol | 64.1 °C
GATCACCGAAAGGTAATC (((.(((....))).))) | -20.9 kcal/mol | 39.5 °C
GATCACCGATGTGATC ((((((....)))))) | -30.1 kcal/mol | 54.6 °C
GATCACCGGCGTGATC ((((((....)))))) | -37.7 kcal/mol | 54.7 °C
GATCACCGGGGTGATC ((((((....)))))) | -46.5 kcal/mol | 62.7 °C
GATCACCGTCGTGATC ((((((....)))))) | -39 kcal/mol | 55.2 °C
GATCACCTAAGTGATC ((((((....)))))) | -38.9 kcal/mol | 56.4 °C
GATCACCTAGGTGATC ((((((....)))))) | -41.5 kcal/mol | 59.7 °C
GATCACCTCTGTGATC ((((((....)))))) | -42.2 kcal/mol | 55 °C
GATCACCTTCGTGATC ((((((....)))))) | -48.5 kcal/mol | 56.7 °C
GATCACCTTTGTGATC ((((((....)))))) | -42.4 kcal/mol | 55 °C
GATCACGAAAGTGCATC ((((((....))).))) | -21.4 kcal/mol | 42.8 °C
GATCACGAAAGTGTAATC ((((((....)))..))) | -10.3 kcal/mol | 30.1 °C
GATCACGAATGTGATC ((((((....)))))) | -37.5 kcal/mol | 67.7 °C

Sequence | folding enthalpy [1] | Tm [2]
GATCACGACGGTGATC ((((((....)))))) | -37.8 kcal/mol | 59.8 °C
GATCACGACTGTGATC ((((((....)))))) | -37.1 kcal/mol | 64 °C
GATCACGATTGTGATC ((((((....)))))) | -33.2 kcal/mol | 56.6 °C
GATCACGCCCGTGATC ((((((....)))))) | -39.8 kcal/mol | 60.6 °C
GATCACGGAAACATGATC (((((.(....).))))) | -26 kcal/mol | 35.4 °C
GATCACGGAAACGTGATC (((((((....))))))) | -34.2 kcal/mol | 66.2 °C
GATCACGGATGTGATC ((((((....)))))) | -37.1 kcal/mol | 67.5 °C
GATCACGGTGGTGATC ((((((....)))))) | -37.2 kcal/mol | 58.3 °C
GATCACGTAAGTGATC ((((((....)))))) | -30.8 kcal/mol | 69.3 °C
GATCACGTGAGTGATC ((((((....)))))) | -28.4 kcal/mol | 69.2 °C
GATCACGTGGGTGATC ((((((....)))))) | -39.5 kcal/mol | 57.1 °C
GATCACTAACGTGATC ((((((....)))))) | -33.1 kcal/mol | 54.9 °C
GATCACTACGGTGATC ((((((....)))))) | -37.9 kcal/mol | 58.7 °C
GATCACTCAAGTGATC ((((((....)))))) | -49.2 kcal/mol | 57 °C
GATCACTCATGTGATC ((((((....)))))) | -40.5 kcal/mol | 57 °C
GATCACTCCTGTGATC ((((((....)))))) | -33.9 kcal/mol | 59.7 °C
GATCACTCGCGTGATC ((((((....)))))) | -44.5 kcal/mol | 57.1 °C
GATCACTGACGTGATC ((((((....)))))) | -32 kcal/mol | 54.3 °C
GATCACTGCAGTGATC ((((((....)))))) | -44.7 kcal/mol | 61.7 °C
GATCACTTACGTGATC ((((((....)))))) | -38.1 kcal/mol | 57.4 °C
GATCACTTCGGTGATC ((((((....)))))) | -40 kcal/mol | 57.4 °C
GATCACTTGTGTGATC ((((((....)))))) | -40.4 kcal/mol | 56.1 °C
GATCACTTTGGTGATC ((((((....)))))) | -42.3 kcal/mol | 57.8 °C
